# Measured values reported in ChEMBL document CHEMBL1799919, “Design, synthesis, biological evaluation, and structure-activity relationships of substituted phenyl 4-(2-oxoimidazolidin-1-yl)benzenesulfonates as new tubulin inhibitors mimicking combretastatin A-4” (J Med Chem, 2011).
# Calls of active or inactive are those of the source. The rule behind the calls is not given here.
# Legend:
# K562 = experiment: Antiproliferative activity against human K562 cells after 48 hrs by sulforhodamine B assay; assay type: functional, cell-based; conditions: K562, 48 h
# SK-OV-3 = experiment: Antiproliferative activity against human SKOV3 cells after 48 hrs by sulforhodamine B assay; assay type: functional, cell-based; conditions: SK-OV-3, 48 h
# CCRF-CEM = experiment: Antiproliferative activity against human CEM cells after 48 hrs by sulforhodamine B assay; assay type: functional, cell-based
# L1210 = experiment: Antiproliferative activity against mouse L1210 cells after 48 hrs by sulforhodamine B assay; assay type: functional, cell-based; conditions: L1210, 48 h
# [1] = Antiproliferative activity against mouse P388D1 cells after 48 hrs by sulforhodamine B assay; assay type: functional, cell-based; conditions: P388D1, 48 h
# HT-1080 [2] = experiment: Antiproliferative activity against human HT1080 cells after 48 hrs by sulforhodamine B assay; assay type: functional, cell-based; conditions: HT-1080, 48 h
# CHO-VV 3-2 = experiment: Antiproliferative activity against colchicine- and vinblastine-resistant CHO-VV 3-2 cells after 48 hrs by sulforhodamine B assay; conditions: Cricetulus griseus, CHO-VV 3-2, 48 h
# [3] = Antiproliferative activity against mouse B16F0 cells after 48 hrs by sulforhodamine B assay; assay type: functional, cell-based; conditions: B16F0, 48 h
# DU-145 = experiment: Antiproliferative activity against human DU145 cells after 48 hrs by sulforhodamine B assay; assay type: functional, cell-based; conditions: DU-145, 48 h
# CHO-TAX 5-6 [4] = experiment: Antiproliferative activity against paclitaxel-resistant CHO-TAX 5-6 cells after 48 hrs by sulforhodamine B assay; assay type: functional, cell-based; conditions: Cricetulus griseus, CHO-TAX 5-6, 48 h
# CHO = experiment: Antiproliferative activity against CHO cells after 48 hrs by sulforhodamine B assay; assay type: functional, cell-based; conditions: Cricetulus griseus
# M21 [5] = experiment: Cell cycle arrest in human M21 cells assessed as accumulation at S phase at 5 times IC50 after 24 hrs using propidium iodide staining by flow cytometric analysis (reference value: 30%); assay type: functional
# MDA-MB-231 [6] = experiment: Displacement of N,N'-ethylenebis(iodoacetamide) from colchicine-binding site of beta-tubulin in human MDA-MB-231 cells at 1000 times IC50 preincubated for after 2 hrs before N,N'-ethylenebis(iodoacetamide) addition measured after 1.5 hrs by chemiluminescence assay; assay type: cell-based
# Summary of the method: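 EBI (100 μM final) added for 1.5 h at 37 °C; controls received 0.5% DMSO. Lysates (20 μg protein) run on 10% SDS-PAGE and blotted with anti-β-tubulin (TUB 2.1). β-tubulin–EBI adduct band detected by ECL.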
# [7] = Toxicity against fertilized chicken embryo assessed as mortality at 3 ug per egg, iv by CAM assay; assay type: organism-based, Gallus gallus; conditions: in vivo, read-out: Activity
# Summary of the method: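 Fertilized chicken eggs incubated 10 days with automatic turning, then static. HT-1080 cells (3.5 × 10^5 cells/egg) grafted onto exposed CAM. On day 11, drug in DMSO diluted into cremophor/ethanol/PBS (6.25/6.25/87.5 v/v) excipient, DMSO below 0.5%, 100 μL injected iv into 10-12 eggs. Eggs incubated to day 17, dead embryos counted. Untreated eggs used for normalization. Two independent experiments, at least 10 eggs each.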
# M21 [8] = experiment: Cell cycle arrest in human M21 cells assessed as accumulation at G2/M phase at 5 times IC50 after 24 hrs using propidium iodide staining by flow cytometric analysis (reference value: 9%); assay type: functional
# CHO-TAX 5-6 [9] = experiment: Resistant ratio of IC50 for paclitaxel-resistant CHO-TAX 5-6 cells to IC50 for CHO cells; assay type: functional, Cricetulus griseus
# Summary of the method: (§1)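 Ratio of the IC50 in the resistant line (CEM-VLB, CHO-TAX 5-6 or CHO-VV 3-2) to the IC50 in its parental line (CEM or CHO).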
# [10] = Antiproliferative activity against multidrug-resistant human CEM/VLB cells after 48 hrs by sulforhodamine B assay; assay type: functional
# HT-29 = experiment: Antiproliferative activity against human HT-29 cells after 48 hrs by sulforhodamine B assay; assay type: functional, cell-based; conditions: HT-29, 48 h
# HT-1080 [11] = experiment: Antivasculogenic activity against human HT1080 cells xenografted in chicken chorioallantoic membrane assessed as inhibition of tumor growth at 3 ug per egg, iv measured on day 14 by CAM assay; assay type: functional; parameters: scale not given: the % may be the effect or the level left
# CEM-VLB = experiment: Resistant ratio of IC50 for multidrug-resistant human CEM-VLB cells to IC50 for human CEM cells; assay type: functional; summary of the method: as §1
# MCF7 = experiment: Antiproliferative activity against human MCF7 cells after 48 hrs by sulforhodamine B assay; assay type: functional, cell-based; conditions: MCF7, 48 h
# MDA-MB-231 [12] = experiment: Antiproliferative activity against human MDA-MB-231 cells after 48 hrs by sulforhodamine B assay; assay type: functional, cell-based; conditions: MDA-MB-231, 48 h
# M21 [13] = experiment: Disruption of cytoskeleton microtubule structure of human M21 cells at 5 times IC50 after 16 hrs by indirect immunofluorescence assay; assay type: functional, cell-based
# Summary of the method: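 Fixed in 3.7% formaldehyde, permeabilized with saponin, and stained with anti-β-tubulin (TUB 2.1), Alexa-488 secondary and DAPI. Microtubule structure scored by fluorescence microscopy.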
# M21 [14] = experiment: Antiproliferative activity against human M21 cells after 48 hrs by sulforhodamine B assay; assay type: functional, cell-based; conditions: M21, 48 h
# M21 [15] = experiment: Cell cycle arrest in human M21 cells assessed as accumulation at G0/G1 phase at 5 times IC50 after 24 hrs using propidium iodide staining by flow cytometric analysis (reference value: 61%); assay type: functional
Structure (SMILES),Activity (M21 [5]),inhibition (MDA-MB-231 [6]),Activity (M21 [8]),IC50 (HT-29),IC50 (MCF7),Activity (M21 [13]),IC50 (M21 [14]),Activity (M21 [15]),also measured
CC(=O)O[C@H]1C(=O)[C@@]2(C)[C@H]([C@H](OC(=O)c3ccccc3)[C@]3(O)C[C@H](OC(=O)[C@H](O)[C@@H](NC(=O)c4ccccc4)c4ccccc4)C(C)=C1C3(C)C)[C@]1(OC(C)=O)CO[C@@H]1C[C@@H]2O [PACLITAXEL],,,,,,,,,IC50 (K562): 0.71 nM; IC50 (SK-OV-3): 2.6 nM; IC50 (CCRF-CEM): 0.27 nM; IC50 (L1210): 0.4 nM; IC50 [1]: 35 nM; IC50 (HT-1080 [2]): 0.15 nM; IC50 (CHO-VV 3-2): 140 nM; IC50 [3]: 28 nM; IC50 (DU-145): 1.3 nM; IC50 (CHO-TAX 5-6 [4]): 520 nM; IC50 (CHO): 170 nM
COc1cc(OC)cc(OS(=O)(=O)c2ccc(N3CCNC3=O)cc2)c1,24%,Active,75%,8 nM,10 nM,Active,4.3 nM,1%,mortality [7]: 10%; Ratio IC50 (CHO-TAX 5-6 [9]): 0.71; IC50 (K562): 7.5 nM; IC50 [10]: 9.2 nM; IC50 (SK-OV-3): 6.8 nM; IC50 (CCRF-CEM): 7.1 nM; IC50 (L1210): 6.4 nM; IC50 [1]: 7.8 nM; IC50 (HT-1080 [2]): 8.2 nM; Activity (HT-1080 [11]): 56%; Ratio IC50 (CEM-VLB): 1.3; IC50 (CHO-VV 3-2): 15 nM; IC50 [3]: 25 nM; IC50 (MDA-MB-231 [12]): 14 nM; IC50 (DU-145): 25 nM; IC50 (CHO-TAX 5-6 [4]): 5.2 nM; IC50 (CHO): 7.3 nM
O=C1NCCN1c1ccc(S(=O)(=O)Oc2cccc(Cl)c2)cc1,19%,Active,79%,15 nM,13 nM,Active,9.2 nM,2%,mortality [7]: 0%; Ratio IC50 (CHO-TAX 5-6 [9]): 0.52; IC50 (K562): 16 nM; IC50 [10]: 20 nM; IC50 (SK-OV-3): 22 nM; IC50 (CCRF-CEM): 17 nM; IC50 (L1210): 17 nM; IC50 [1]: 19 nM; IC50 (HT-1080 [2]): 19 nM; Activity (HT-1080 [11]): 46%; Ratio IC50 (CEM-VLB): 1.2; IC50 (CHO-VV 3-2): 20 nM; IC50 [3]: 46 nM; IC50 (MDA-MB-231 [12]): 45 nM; IC50 (DU-145): 58 nM; IC50 (CHO-TAX 5-6 [4]): 9.3 nM; IC50 (CHO): 18 nM
O=C1NCCN1c1ccc(S(=O)(=O)Oc2ccc(F)cc2F)cc1,26%,Active,72%,41 nM,55 nM,Active,35 nM,2%,
O=C1NCCN1c1ccc(S(=O)(=O)Oc2cc(F)cc(F)c2)cc1,29%,Active,59%,36 nM,47 nM,Active,15 nM,12%,
Cc1ccc(OS(=O)(=O)c2ccc(N3CCNC3=O)cc2)cc1,13%,inactive,55%,120 nM,150 nM,Active,93 nM,32%,
COc1cc2c(c(OC)c1OC)-c1ccc(OC)c(=O)cc1[C@@H](NC(C)=O)CC2 [COLCHICINE],,,,,,,,,IC50 (K562): 6.8 nM; IC50 [10]: 360 nM; IC50 (SK-OV-3): 2.1 nM; IC50 (CCRF-CEM): 7.9 nM; IC50 (L1210): 6.9 nM; IC50 [1]: 28 nM; IC50 (HT-1080 [2]): 1.1 nM; IC50 (CHO-VV 3-2): 620 nM; IC50 [3]: 13 nM; IC50 (MDA-MB-231 [12]): 2.9 nM; IC50 (CHO-TAX 5-6 [4]): 140 nM; IC50 (CHO): 220 nM
Cc1cccc(OS(=O)(=O)c2ccc(N3CCNC3=O)cc2)c1,0%,Active,99%,76 nM,57 nM,Active,54 nM,1%,
O=C1NCCN1c1ccc(S(=O)(=O)Oc2cc(Cl)c(Cl)cc2Cl)cc1,0%,Active,99%,30 nM,30 nM,Active,31 nM,1%,
COc1cccc(OS(=O)(=O)c2ccc(N3CCNC3=O)cc2)c1,1%,Active,98%,29 nM,34 nM,Active,24 nM,1%,
CCCOc1ccc(OS(=O)(=O)c2ccc(N3CCNC3=O)cc2)cc1,6%,Active,94%,110 nM,140 nM,Active,96 nM,0%,
CC[C@]1(O)C[C@@H]2CN(CCc3c([nH]c4ccccc34)[C@@](C(=O)OC)(c3cc4c(cc3OC)N(C)[C@H]3[C@@](O)(C(=O)OC)[C@H](OC(C)=O)[C@]5(CC)C=CCN6CC[C@]43[C@@H]65)C2)C1 [VINBLASTINE],,,,,,,,,Ratio IC50 (CHO-TAX 5-6 [9]): 0.41; IC50 (K562): 0.36 nM; IC50 [10]: 600 nM; IC50 (SK-OV-3): 0.039 nM; IC50 (CCRF-CEM): 0.38 nM; IC50 (L1210): 0.16 nM; IC50 [1]: 1.8 nM; IC50 (HT-1080 [2]): 0.099 nM; Ratio IC50 (CEM-VLB): 1579; IC50 (CHO-VV 3-2): 66 nM; IC50 [3]: 0.099 nM; IC50 (MDA-MB-231 [12]): 0.12 nM; IC50 (DU-145): 0.063 nM; IC50 (CHO-TAX 5-6 [4]): 6.9 nM; IC50 (CHO): 17 nM
O=C1NCCN1c1ccc(S(=O)(=O)Oc2ccc3[nH]ccc3c2)cc1,17%,Active,64%,70 nM,100 nM,Active,65 nM,19%,
Cc1cccc(OS(=O)(=O)c2ccc(N3CCNC3=O)cc2)c1C,32%,Active,63%,31 nM,50 nM,Active,17 nM,5%,
CCOc1ccccc1OS(=O)(=O)c1ccc(N2CCNC2=O)cc1,19%,Active,80%,40 nM,83 nM,Active,24 nM,1%,
O=C1NCCN1c1ccc(S(=O)(=O)Oc2ccc(F)c(F)c2)cc1,26%,Active,72%,75 nM,100 nM,Active,47 nM,2%,
Cc1cc(C)c(OS(=O)(=O)c2ccc(N3CCNC3=O)cc2)cc1C,20%,Active,79%,42 nM,66 nM,Active,41 nM,1%,
COc1ccc(OS(=O)(=O)c2ccc(N3CCNC3=O)cc2)cc1OC,19%,Active,80%,67 nM,88 nM,Active,45 nM,1%,
O=C1NCCN1c1ccc(S(=O)(=O)Oc2cccc([N+](=O)[O-])c2)cc1,13%,Active,31%,100 nM,60 nM,Active,48 nM,56%,
